# DYRK1A inh: rat Dyrk1A kinase inhibitors, primary screen, biochemical, single point, plate reader; Dual specificity tyrosine-phosphorylation-regulated kinase 1A (Rattus norvegicus), Q63470; ADP-Glo luminescence, NFATc1 peptide; inhibition, % at 12.5 µM; actives 0.43% (n = 310,000); in the data active = inhibition above about 50%;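 note: plate controls were vehicle with enzyme for no effect and no enzyme for full effect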
# GSK3B inh: human GSK3beta kinase inhibitors, primary screen, biochemical, cell-free homogeneous, HTS | GST-GSK3beta kinase, ADP-Glo luminescence, 60 min; active compounds read low | activity score (negative = inhibition), % at 10 µM | actives 0.038% (n = 300,000);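 active = more than half of replicate wells score below -50%, meaning over 50% inhibition versus plate controls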;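 note: 0% = median DMSO wells and -100% = median GW8510 positive control wells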
#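 test system = GST-tagged human GSK3beta kinase, cell-free | reagent = 25 µM ATP with peptide substrate | dosing = one dose of 10 µM per compound | schedule = 60 min reaction, RT | detection = luminescent ADP-Glo measurement of ADP formed | control set = DMSO neutral wells and GW8510 at 20 µM as positive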
# STK33 kinase inh: inhibitors of purified STK33 kinase, primary screen, biochemical, ADP-Glo luminescence, homogeneous, cell-free; inhibition, % at 10 µM; actives 0.073% (n = 320,000); MBP phosphorylation; Serine/threonine-protein kinase 33 (Homo sapiens), Q9BYT3; AID 2661, 2010;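 active = inhibition at or above 25%, using the most active replicate where run in duplicate; inactive = inhibition below 25%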
# GSK3A inh: blockers of GSK3A enzyme activity – biochemical, luminescence, cell-free homogeneous, HTS, primary screen | GSK-3 alpha kinase, ADP-Glo luminescence, 60 min | inhibition, % at 10 µM | actives 0.1% (n = 320,000);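 active = more than half of replicates show inhibition above 20%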;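 note: GST-tagged GSK-3 alpha with peptide substrate and 25 µM ATP; 0% = DMSO neutral wells and 100% = GW8510 positive control wells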
# Target sequence (P49840 whole entry, looked up): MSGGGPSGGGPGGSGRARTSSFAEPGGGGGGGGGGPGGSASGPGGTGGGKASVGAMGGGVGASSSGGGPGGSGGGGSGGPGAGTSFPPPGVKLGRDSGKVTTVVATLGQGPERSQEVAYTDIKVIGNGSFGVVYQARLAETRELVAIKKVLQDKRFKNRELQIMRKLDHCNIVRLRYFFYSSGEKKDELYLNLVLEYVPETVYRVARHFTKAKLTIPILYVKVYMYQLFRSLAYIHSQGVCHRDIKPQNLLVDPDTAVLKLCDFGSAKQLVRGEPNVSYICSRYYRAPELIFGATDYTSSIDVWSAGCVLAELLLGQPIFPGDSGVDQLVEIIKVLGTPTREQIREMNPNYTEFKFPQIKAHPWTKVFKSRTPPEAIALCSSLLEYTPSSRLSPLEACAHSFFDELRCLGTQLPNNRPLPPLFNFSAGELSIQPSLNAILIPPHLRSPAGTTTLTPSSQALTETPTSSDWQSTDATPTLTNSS
# ADP-Glo artifact: ADP-Glo luciferase interference without Dyrk1A, dose response, artefact control for Dyrk1A inhibitor project, biochemical, luminescence, cherry-pick, set 02 | shares compounds with DYRK1A inh | 1,300 tested, under 10 active | AC50, µM (highest dose often 12 µM), inactives show at the top dose activity change, negative = inhibition | ADP-Glo luciferase artifact assay, no Dyrk1A;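 active = fitted half-maximal dose AC50 no more than ten times the top valid tested dose, with luminescence dropping as dose rises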
# Starred values were filed as active, the others as inactive; / = no result given. This excerpt belongs to a sample that is enriched for hits.
SMILES,DYRK1A inh,GSK3B inh,STK33 kinase inh,GSK3A inh,ADP-Glo artifact
Cc1cccc(NC(=O)COC(=O)c2n[nH]c3ccccc23)c1C,-0.2,/,0.3,-2.5,/
O=C1NC(=S)S/C1=C/c1ccc(Oc2cnccn2)cc1,64.5*,2.0,0.3,-2.1,10.3%
COC(=O)[C@]1(Cc2ccccc2)N[C@H](c2ccc(-c3ccc(Cl)c(Cl)c3)cc2)[C@@H]2C(=O)N(C)C(=O)[C@@H]21,-11.5,3.2,-0.4,-1.1,/
Cc1cccc(C)c1OCCOC(=O)c1n[nH]c2ccccc12,59.7*,-0.2,-2.8,-1.5,9.4%
N=C1/C(=C\c2ccc(-c3cccc(C(=O)O)c3)o2)C(=O)N=C2SC=C(c3ccccc3)N12,60.8*,-0.1,3.2,2.0,7.7%
COc1ccc2c(c1)CCc1cc(C(=O)O)sc1-2,55.0*,1.0,4.9,-6.7,7.0%
CC(C)(C)c1ccc(NC(=O)COC(=O)c2ccc(CN3CCCC3=O)cc2)cc1,-2.2,/,-1.5,0.8,/
C[C@@H]1O[C@@H](OC[C@H]2O[C@@H](Oc3c(-c4ccc(O)c(O)c4)oc4cc(O)cc(O)c4c3=O)[C@H](O)[C@@H](O)[C@@H]2O)[C@H](O)[C@H](O)[C@H]1O,76.8*,-31.7,1.1,26.6,10.2%
O=C(c1ccc(Cl)cc1)N1CCN(c2ccnc3cc(Cl)ccc23)CC1,7.7,0.4,/,/,/
O=Cc1ccc(Oc2cnccn2)cc1,0.6,2.1,-2.3,/,/
O=C(O)c1cc2c(s1)-c1ccccc1CC2,/,3.1,1.3,-1.6,/
Cc1ccccc1NC1=C/C(=N\S(=O)(=O)c2cccs2)c2ccccc2C1=O,2.0,-1.2,0.3,/,/
CCOc1cc(-c2nc3ccccc3s2)ccc1O,58.2*,4.0,-0.2,-0.8,7.6%
C=CS(=O)(=O)c1c2cc(OC)ccc2nc2ccc(OC)cc12,60.5*,/,/,/,6.1%
O=C1CCCN1CC(O)CS(=O)(=O)Cc1ccc(Cl)cc1Cl (stereo unspecified),1.0,2.5,0.5,0.0,/
CN(C)CCNc1ccc(CO)c2sc3ccc(O)cc3c(=O)c12,76.7*,/,/,/,7.3%
CCC(=O)N1CCN(c2ccnc3cc(Cl)ccc23)CC1,55.5*,-6.8,3.6,4.8,8.2%
CC(C)NC(=O)Nc1cccc2c1O[C@H](CN(C)C(=O)NC1CCCCC1)[C@@H](C)CN([C@H](C)CO)C2=O,9.1,/,-0.7,-3.5,/
COc1ccc(S(=O)(=O)N2CCOC2CNC(=O)C(=O)NCCN2CCOCC2)cc1C (stereo unspecified),-1.0,1.0,-1.3,1.2,/
C=CCc1ccc(OCCOc2ccc(/C=N/n3cnnc3)cc2OCC)c(OC)c1,60.1*,1.7,-1.2,-5.4,10.4%
Cc1cccc(CN2CCN(C(=O)CN(C)C(C)C(=O)Nc3ccc(C(N)=O)cc3)CC2)c1 (stereo unspecified),/,/,-0.2,-1.3,/
Cn1c(=O)c2c(nc(NCc3ccco3)n2CC(O)COc2ccccc2)n(C)c1=O (stereo unspecified),56.5*,0.1,-2.1,1.7,7.6%
O=C(Nc1ccc(F)cc1F)c1csc(-c2ccncc2)n1,52.0*,-3.0,1.2,1.8,6.8%
O=C(Nc1cccc(Cl)c1)ON=C1c2ccccc2-c2ccccc21,50.3*,-0.4,1.0,-0.5,10.8%
COc1cccc(NC(=S)NCc2cccs2)c1,-1.6,-0.4,-0.5,-1.8,/
Cc1ccc(-c2nc(NCc3ccco3)c3ccccc3n2)cc1,1.8,4.2,-1.4,-1.9,/
COc1ccc(-c2nc3ccccc3s2)cc1O,-4.0,-1.8,3.3,3.7,/
S=c1[nH]c2ccccc2n1CCc1ccncc1,29.9,/,/,/,/
Cc1ccc(Nc2c(F)c(F)c(F)c(F)c2C(=O)O)cc1,-4.5,1.0,-0.9,-5.4,/

# Screening data: PubChem, Broad Institute
